From article PMC3157043 (Nuclear medicine and biology, 2011)
Each block holds one compound with its values, some of them ahead of it.

How the values were obtained:
A2A = conditions: cited from earlier work
[1] = normal rats; cited from earlier work
A2A receptor [2] = target: T1, A2A receptor (Rattus norvegicus, UniProt P30543); assay: PET kinetic experiment in unilaterally 6-OHDA-lesioned rats; assay type: in vivo
[3] = In vitro metabolism in cryopreserved rat hepatocytes; assay type: in vitro ADME; conditions: rat hepatocyte incubation
A2A receptor [4] = target: T1, A2A receptor; assay: Ex vivo brain autoradiography / in vivo blocking; conditions: 30 min after i.v. injection of 12.9 MBq, 50 µm slices
A2A receptor [5] = target: T1, A2A receptor; assay: PET kinetic experiment in normal rats; assay type: in vivo
Procedure, shortened: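 Unlesioned male SD rats, age-matched to 13–14-week lesioned rats, were imaged on an Inveon microPET under isoflurane (2–3% v/v in O2). Each received […]/rat radiotracer i.v. in saline, followed by a 30 min list-mode emission scan. Caudate-putamen ROI mean pixel values were converted to counts/g/min (1 g/mL density) and divided by injected dose to give %ID/g, reported as mean ± SEM.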

[6] = In vivo biodistribution in normal rats; parameters: species or system rat
Procedure, shortened: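 Non-lesioned male SD rats received ~11.1 MBq (300 µCi)/rat radiotracer i.v. in saline. They were killed by CO2 asphyxiation at 30 (n = 4), 60 (n = 4) or 120 min (n = 6). Brain, blood and other tissues were wet-weighed and gamma-counted, and uptake was expressed as %ID/g. Data are mean ± SEM, with means compared by 1-way ANOVA.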

adenosine A2A = adenosine A2A (Rattus norvegicus, UniProt P30543); assay: In vitro autoradiography of rat brain slices; assay type: binding; conditions: 90 min incubation, 2.3 MBq tracer, phosphor imaging
Chain of adenosine A2A (P30543 whole entry): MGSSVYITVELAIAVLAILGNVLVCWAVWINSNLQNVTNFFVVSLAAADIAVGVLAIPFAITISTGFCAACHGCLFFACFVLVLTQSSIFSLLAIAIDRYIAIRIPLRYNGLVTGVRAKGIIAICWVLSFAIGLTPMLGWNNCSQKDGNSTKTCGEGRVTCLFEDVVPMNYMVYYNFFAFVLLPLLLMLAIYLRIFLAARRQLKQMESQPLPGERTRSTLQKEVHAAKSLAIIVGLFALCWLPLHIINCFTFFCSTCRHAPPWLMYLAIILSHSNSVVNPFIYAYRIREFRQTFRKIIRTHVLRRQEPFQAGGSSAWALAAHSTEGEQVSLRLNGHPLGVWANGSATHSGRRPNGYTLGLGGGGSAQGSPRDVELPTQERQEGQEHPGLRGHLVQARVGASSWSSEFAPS

T1 sequence (P30543 whole entry): as above

Structure (SMILES): Nc1nc2c(cnn2CCCc2ccc(OCCF)cc2)c2nc(-c3ccco3)nn12 [MRS5425, 7-(3-(4-(2-fluoroethoxy)phenyl)propyl)-2-(furan-2-yl)-7H-pyrazolo[4,3-e][1,2,4]triazolo[1,5-c]pyrimidin-5-amine]
- selectivity over A1 and A3 (A2A; A2A versus A1 and A3): 1000 fold
- Ki (A2A; read-out: Ki for A2A): 12.4 nM

Structure (SMILES): [11CH3]Oc1ccc(CCCn2ncc3c2nc(N)n2nc(-c4ccco4)nc32)cc1 [[^11C]-SCH442416]
- time of maximum radioactivity accumulation in striatum [1]: 5 min
- time to reach 50% of peak striatal %ID/g [1]: ≤ 25 min
- time to reach lowest striatal %ID/g [1]: ≤ 60 min

- plateau of striatal %ID/g held until (A2A receptor [2]; 6-OHDA rats): 4.5 min
- plateau maintained after peak (A2A receptor [2]; 6-OHDA-lesioned rats, saline): about 3 min
- time of peak baseline striatal %ID/g (A2A receptor [2]; 6-OHDA-lesioned rats, saline, both lesioned and intact sides): 90 s
- %ID/g in lesioned side compared to intact side (A2A receptor [2]; saline baseline, after plateau to 30 min, p < 0.05): significantly higher
- defluorination [3]: evidence for defluorination
- metabolite observed ([3]; HPLC-MS, m/z +16, believed N-oxidation): a major fluorine-containing metabolite
- bone uptake in imaging studies (A2A receptor [5]; PET imaging in rats, marker of defluorination): not observed
- plateau of striatal %ID/g held until (A2A receptor [5]; normal rats): 3.5 min
- striatal uptake versus cortical and other regions (A2A receptor [5]; normal rats, PET images): significantly higher uptake
- time of decline to 75% of peak %ID/g (A2A receptor [5]; normal rats, striatum TAC): about 6 min
- time of maximum striatal ROI-derived %ID/g (A2A receptor [5]; normal rats, striatum TAC): 90 s
- plateau maintained after maximum (A2A receptor [5]; normal rats, striatum TAC, additional time after 90 sec): 2 min
- %ID/g values compared with [11C]-SCH442416 in monkeys (A2A receptor [5]; rat striatum versus 0.035 %ID/mL in monkeys): ~ 20 fold
- primary accumulation (tissues) ([6]; 30, 60, 120 min biodistribution): intestine and urine
- uptake in striatum ([6]; 30 min after i.v. injection, n = 4, mean ± SEM): 0.25 ± 0.09 %ID/g
- uptake in striatum ([6]; 60 min after i.v. injection, n = 4, mean ± SEM): 0.35 ± 0.10 %ID/g
- uptake in striatum ([6]; 120 min after i.v. injection, n = 6, mean ± SEM): 0.13 ± 0.03 %ID/g
- uptake in striatum compared to blood ([6]; at 30 and 60 min): ~ 2 fold
Structure (SMILES): Nc1nc2c(cnn2CCCc2ccc(OCC[18F])cc2)c2nc(-c3ccco3)nn12 [[^18F]-MRS5425, 7-(3-(4-(2-[^18F]fluoroethoxy)phenyl)propyl)-2-(furan-2-yl)-7H-pyrazolo[4,3-e][1,2,4]triazolo[1,5-c]pyrimidin-5-amine]
- ex vivo radioactivity binding in brain slices (A2A receptor [4]): radioactivity binding in the striatal region bilaterally
- radioactivity binding on coronal brain slices (adenosine A2A): radioactivity binding (dark area in Fig 1 b) in the caudate-putamen (striatum) nucleus bilaterally
